In ChEMBL document CHEMBL3734702, “Design of Specific Serine Protease Inhibitors Based on a Versatile Peptide Scaffold: Conversion of a Urokinase Inhibitor to a Plasma Kallikrein Inhibitor” (J Med Chem, 2015):
Where a SMILES comes first, the peptide text is derived from it. Bridges are numbered along the chain shown (N, C = ends). [ ]: non-standard residue; d: D form. Ala(1-amidino-4-piperidyl) = N=C(N)N1CCC(C[C@H](N)C(=O)O)CC1

How the values were obtained:
[1] = biological target: Tissue-type plasminogen activator (Homo sapiens, UniProt P00750); experiment: Inhibition of human tPAn after 15 mins using H-D-Ile-Pro-Arg-p-nitroanilide as substrate
Chain of Tissue-type plasminogen activator (Homo sapiens, UniProt P00750) (P00750 whole entry): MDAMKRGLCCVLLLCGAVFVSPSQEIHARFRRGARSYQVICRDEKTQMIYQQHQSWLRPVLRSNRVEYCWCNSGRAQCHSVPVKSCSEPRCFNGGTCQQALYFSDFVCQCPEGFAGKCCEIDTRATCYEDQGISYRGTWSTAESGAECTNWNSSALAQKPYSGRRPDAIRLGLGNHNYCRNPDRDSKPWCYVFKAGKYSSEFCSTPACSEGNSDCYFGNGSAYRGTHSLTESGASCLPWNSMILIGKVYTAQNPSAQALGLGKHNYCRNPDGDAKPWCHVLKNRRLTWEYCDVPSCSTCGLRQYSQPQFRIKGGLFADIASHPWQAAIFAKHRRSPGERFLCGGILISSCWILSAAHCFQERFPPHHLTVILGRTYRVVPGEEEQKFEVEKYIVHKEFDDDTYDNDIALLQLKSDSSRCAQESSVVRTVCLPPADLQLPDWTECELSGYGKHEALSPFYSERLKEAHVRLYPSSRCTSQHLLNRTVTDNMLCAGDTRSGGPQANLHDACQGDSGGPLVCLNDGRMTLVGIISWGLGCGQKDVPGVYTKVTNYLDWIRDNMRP
In short: (§1)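 Chromogenic substrate was added at about its KM; for KLK1 this was S-2251. Initial velocities were monitored at 405 nm.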

[2] = biological target: T1, Suppressor of tumorigenicity 14 protein (Homo sapiens, UniProt Q9Y5Y6); experiment: Inhibition of human matriptase after 15 mins using H-D-Ile-Pro-Arg-p-nitroanilide as substrate
T1 sequence (Q9Y5Y6 whole entry): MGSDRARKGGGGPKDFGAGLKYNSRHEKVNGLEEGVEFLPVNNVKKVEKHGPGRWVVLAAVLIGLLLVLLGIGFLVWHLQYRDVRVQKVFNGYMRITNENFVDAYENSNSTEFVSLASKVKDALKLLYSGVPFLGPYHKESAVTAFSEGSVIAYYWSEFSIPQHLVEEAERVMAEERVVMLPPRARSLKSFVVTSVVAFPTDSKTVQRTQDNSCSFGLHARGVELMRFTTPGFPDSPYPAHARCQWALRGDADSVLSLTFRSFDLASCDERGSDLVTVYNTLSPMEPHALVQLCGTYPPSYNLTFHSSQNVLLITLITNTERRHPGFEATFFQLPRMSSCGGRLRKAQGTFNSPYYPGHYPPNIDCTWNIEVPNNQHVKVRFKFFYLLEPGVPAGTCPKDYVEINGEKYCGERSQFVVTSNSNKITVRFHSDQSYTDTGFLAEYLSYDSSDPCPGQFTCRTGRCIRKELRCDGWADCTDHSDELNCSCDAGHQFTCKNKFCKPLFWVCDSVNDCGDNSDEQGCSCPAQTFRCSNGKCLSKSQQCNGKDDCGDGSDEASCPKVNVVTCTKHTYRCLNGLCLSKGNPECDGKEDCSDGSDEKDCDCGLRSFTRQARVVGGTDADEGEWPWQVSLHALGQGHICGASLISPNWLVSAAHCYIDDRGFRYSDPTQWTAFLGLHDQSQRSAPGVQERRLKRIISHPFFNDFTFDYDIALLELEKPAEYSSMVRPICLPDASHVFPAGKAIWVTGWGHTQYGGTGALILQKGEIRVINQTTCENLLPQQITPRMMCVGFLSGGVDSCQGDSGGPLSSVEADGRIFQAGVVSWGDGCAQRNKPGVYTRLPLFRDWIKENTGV

[3] = biological target: Vitamin K-dependent protein C (Homo sapiens, UniProt P04070); experiment: Inhibition of human activated protein C after 15 mins using H-D-Ile-Pro-Arg-p-nitroanilide as substrate; in short: as §1
Chain of Vitamin K-dependent protein C (P04070 43-197 limits assumed): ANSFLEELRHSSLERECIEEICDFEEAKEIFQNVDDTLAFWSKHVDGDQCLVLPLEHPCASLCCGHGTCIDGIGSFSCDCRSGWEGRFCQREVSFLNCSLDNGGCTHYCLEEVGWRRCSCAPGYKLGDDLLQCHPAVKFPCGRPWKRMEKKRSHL
Chain of Vitamin K-dependent protein C (P04070 212-461 limits assumed): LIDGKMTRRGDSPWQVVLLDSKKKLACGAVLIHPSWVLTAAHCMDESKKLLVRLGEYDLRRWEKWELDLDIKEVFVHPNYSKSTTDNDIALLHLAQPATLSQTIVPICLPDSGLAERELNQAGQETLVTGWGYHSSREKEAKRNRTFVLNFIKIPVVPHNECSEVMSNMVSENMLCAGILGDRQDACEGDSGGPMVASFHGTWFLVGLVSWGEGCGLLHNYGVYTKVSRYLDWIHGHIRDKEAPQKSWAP

Prothrombin [4] = biological target: Prothrombin (Homo sapiens, UniProt P00734); experiment: Inhibition of human thrombin after 15 mins using H-D-Ile-Pro-Arg-p-nitroanilide as substrate; in short: as §1
Prothrombin [5] = biological target: Prothrombin (Mus musculus, UniProt P19221); experiment: Inhibition of mouse thrombin after 15 mins using H-D-Ile-Pro-Arg-p-nitroanilide as substrate; in short: as §1
[6] = biological target: Tissue-type plasminogen activator (Mus musculus, UniProt P11214); experiment: Inhibition of mouse tPA after 15 mins using Z-D-Arg-Gly-Arg-p-nitroanilide as substrate; in short: as §1
Chain of Tissue-type plasminogen activator (Mus musculus, UniProt P11214) (P11214 whole entry): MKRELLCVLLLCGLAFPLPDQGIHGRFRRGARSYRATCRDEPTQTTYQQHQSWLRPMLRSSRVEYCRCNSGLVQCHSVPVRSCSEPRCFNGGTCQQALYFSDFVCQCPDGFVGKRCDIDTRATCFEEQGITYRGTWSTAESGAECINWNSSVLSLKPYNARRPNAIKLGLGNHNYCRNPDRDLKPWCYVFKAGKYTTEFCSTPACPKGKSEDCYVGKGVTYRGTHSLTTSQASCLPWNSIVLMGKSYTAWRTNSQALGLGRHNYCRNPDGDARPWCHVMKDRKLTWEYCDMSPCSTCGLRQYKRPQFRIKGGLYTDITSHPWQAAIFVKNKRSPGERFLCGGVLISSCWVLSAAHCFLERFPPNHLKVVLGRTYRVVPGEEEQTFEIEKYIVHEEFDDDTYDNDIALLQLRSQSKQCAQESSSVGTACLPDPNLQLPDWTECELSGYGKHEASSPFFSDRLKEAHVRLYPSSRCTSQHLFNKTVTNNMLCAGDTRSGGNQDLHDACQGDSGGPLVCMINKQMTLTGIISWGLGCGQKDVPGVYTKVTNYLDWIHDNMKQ

[7] = biological target: Urokinase-type plasminogen activator (Mus musculus) (UniProt P06869); experiment: Binding affinity to mouse uPA
Chain of Urokinase-type plasminogen activator (Mus musculus) (P06869 21-178 limits assumed): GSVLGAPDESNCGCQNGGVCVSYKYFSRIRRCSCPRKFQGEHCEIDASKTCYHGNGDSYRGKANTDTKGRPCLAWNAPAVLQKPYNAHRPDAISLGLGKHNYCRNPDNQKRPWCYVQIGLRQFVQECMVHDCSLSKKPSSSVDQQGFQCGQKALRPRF
Chain of Urokinase-type plasminogen activator (Mus musculus) (P06869 180-433 limits assumed): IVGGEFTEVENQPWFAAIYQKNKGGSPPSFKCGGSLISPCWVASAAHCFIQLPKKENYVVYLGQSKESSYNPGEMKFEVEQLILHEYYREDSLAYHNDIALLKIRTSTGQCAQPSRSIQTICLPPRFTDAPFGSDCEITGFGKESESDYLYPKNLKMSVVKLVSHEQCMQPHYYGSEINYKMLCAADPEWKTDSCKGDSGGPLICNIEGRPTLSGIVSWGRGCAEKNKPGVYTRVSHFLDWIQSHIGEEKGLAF

[8] = biological target: T2, Urokinase-type plasminogen activator (Homo sapiens, UniProt P00749); experiment: Binding affinity to human uPA
Coagulation factor XI = Coagulation factor XI (Homo sapiens, UniProt P03951); experiment: Inhibition of human coagulation factor 11a after 15 mins
Chain of Coagulation factor XI (P03951 19-387 limits assumed): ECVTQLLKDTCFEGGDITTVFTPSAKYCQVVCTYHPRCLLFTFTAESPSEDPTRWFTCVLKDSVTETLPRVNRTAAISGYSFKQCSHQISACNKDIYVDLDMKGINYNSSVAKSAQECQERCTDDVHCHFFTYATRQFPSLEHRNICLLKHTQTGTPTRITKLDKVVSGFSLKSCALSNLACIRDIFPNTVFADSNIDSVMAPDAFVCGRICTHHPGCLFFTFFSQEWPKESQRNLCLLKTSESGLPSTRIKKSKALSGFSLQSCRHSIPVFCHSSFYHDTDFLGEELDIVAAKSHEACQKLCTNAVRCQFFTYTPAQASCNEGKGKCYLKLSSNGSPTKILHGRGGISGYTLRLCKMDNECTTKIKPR
Chain of Coagulation factor XI (P03951 388-625 limits assumed): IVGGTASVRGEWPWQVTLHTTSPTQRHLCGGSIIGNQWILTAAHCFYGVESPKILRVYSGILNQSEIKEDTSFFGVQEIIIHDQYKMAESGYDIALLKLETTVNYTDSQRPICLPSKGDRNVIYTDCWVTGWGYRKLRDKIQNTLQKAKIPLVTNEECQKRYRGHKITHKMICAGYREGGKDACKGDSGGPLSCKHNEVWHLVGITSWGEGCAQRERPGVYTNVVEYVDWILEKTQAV

Plasminogen [9] = biological target: Plasminogen (Mus musculus, UniProt P20918); experiment: Inhibition of mouse plasmin after 15 mins using H-D-Ile-Pro-Arg-p-nitroanilide as substrate; in short: as §1
Chain of Plasminogen (Mus musculus, UniProt P20918) (P20918 98-581 limits assumed): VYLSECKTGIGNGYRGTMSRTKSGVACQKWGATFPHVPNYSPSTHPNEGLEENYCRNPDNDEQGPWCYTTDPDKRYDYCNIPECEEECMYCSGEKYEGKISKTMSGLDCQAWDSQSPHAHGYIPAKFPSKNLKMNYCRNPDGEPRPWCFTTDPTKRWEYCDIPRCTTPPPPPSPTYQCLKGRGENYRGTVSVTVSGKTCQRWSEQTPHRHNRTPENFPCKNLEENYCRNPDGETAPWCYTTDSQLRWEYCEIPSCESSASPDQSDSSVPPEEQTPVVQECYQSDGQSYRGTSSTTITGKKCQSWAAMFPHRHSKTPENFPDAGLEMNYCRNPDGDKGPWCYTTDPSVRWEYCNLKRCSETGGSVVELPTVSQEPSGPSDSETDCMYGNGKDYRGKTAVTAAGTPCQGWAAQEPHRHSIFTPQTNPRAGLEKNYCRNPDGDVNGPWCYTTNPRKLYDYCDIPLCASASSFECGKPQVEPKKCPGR
Chain of Plasminogen (Mus musculus, UniProt P20918) (P20918 582-812 limits assumed): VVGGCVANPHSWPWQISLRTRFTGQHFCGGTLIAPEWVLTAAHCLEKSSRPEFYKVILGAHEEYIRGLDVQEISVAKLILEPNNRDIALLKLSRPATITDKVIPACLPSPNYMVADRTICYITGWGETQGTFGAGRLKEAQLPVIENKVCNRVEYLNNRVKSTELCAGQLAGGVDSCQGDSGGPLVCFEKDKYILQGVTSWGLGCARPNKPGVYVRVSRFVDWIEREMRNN

Plasminogen [10] = biological target: Plasminogen (Homo sapiens, UniProt P00747); experiment: Inhibition of human plasmin after 15 mins using H-D-Ile-Pro-Arg-p-nitroanilide as substrate; in short: as §1
Chain of Plasminogen (Homo sapiens, UniProt P00747) (P00747 97-580 limits assumed): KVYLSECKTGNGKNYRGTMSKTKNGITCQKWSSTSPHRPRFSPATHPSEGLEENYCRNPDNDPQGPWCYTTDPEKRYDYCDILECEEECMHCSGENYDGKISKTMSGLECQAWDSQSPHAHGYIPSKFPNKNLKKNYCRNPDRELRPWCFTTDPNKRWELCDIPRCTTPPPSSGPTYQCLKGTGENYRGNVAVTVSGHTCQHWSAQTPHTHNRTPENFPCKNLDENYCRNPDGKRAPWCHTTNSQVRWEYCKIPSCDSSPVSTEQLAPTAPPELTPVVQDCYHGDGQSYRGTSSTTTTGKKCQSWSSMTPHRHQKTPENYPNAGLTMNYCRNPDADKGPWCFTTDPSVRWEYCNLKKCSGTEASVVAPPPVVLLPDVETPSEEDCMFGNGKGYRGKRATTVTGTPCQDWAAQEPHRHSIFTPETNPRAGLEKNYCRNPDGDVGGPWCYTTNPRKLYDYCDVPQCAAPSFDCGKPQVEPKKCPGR
Chain of Plasminogen (Homo sapiens, UniProt P00747) (P00747 581-810 limits assumed): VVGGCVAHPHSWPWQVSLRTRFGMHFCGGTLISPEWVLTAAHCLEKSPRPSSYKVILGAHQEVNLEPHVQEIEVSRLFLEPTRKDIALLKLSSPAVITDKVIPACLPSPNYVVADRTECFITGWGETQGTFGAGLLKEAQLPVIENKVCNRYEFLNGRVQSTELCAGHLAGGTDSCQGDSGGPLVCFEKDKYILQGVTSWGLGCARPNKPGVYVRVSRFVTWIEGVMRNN

[11] = biological target: Urokinase-type plasminogen activator (Mus musculus, UniProt P06869); experiment: Inhibition of mouse uPA for 15 mins using pyro-Glu-Gly-Arg-p-nitroanilide as substrate
Chain of Urokinase-type plasminogen activator (Mus musculus, UniProt P06869) (P06869 21-178 limits assumed): as the sequence (P06869 21-178 limits assumed) above
Chain of Urokinase-type plasminogen activator (Mus musculus, UniProt P06869) (P06869 180-433 limits assumed): as the sequence (P06869 180-433 limits assumed) above

[12] = biological target: T2, Urokinase-type plasminogen activator; experiment: Inhibition of human uPA for 15 mins using pyro-Glu-Gly-Arg-p-nitroanilide as substrate
Plasma kallikrein [13] = biological target: Plasma kallikrein (Mus musculus, UniProt P26262); experiment: Inhibition of mouse plasma kallikrein for 15 mins using H-D-Pro-Phe-Arg-p-nitroanilide as substrate; type: cell-free; in short: as §1
Kallikrein-1 = Kallikrein-1 (Homo sapiens, UniProt P06870); experiment: Inhibition of human KLK1 after 15 mins using Val-Leu-Lys-p-nitroanilide as substrate; in short: as §1
Chain of Kallikrein-1 (P06870 whole entry): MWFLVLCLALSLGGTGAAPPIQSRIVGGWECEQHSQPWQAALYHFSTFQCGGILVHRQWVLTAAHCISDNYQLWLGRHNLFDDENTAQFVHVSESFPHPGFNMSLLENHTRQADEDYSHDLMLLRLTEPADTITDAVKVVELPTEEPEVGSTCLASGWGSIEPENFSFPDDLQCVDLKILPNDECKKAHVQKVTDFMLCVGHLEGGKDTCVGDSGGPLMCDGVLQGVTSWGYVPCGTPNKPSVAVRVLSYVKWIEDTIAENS

Serine protease 1 = biological target: T3, Serine protease 1 (Bos taurus, UniProt P00760); experiment: Inhibition of bovine beta-trypsin after 15 mins using Bz-Ile-Glu(g-OR)-Gly-Arg-p-nitroanilide as substrate; in short: as §1
T3 sequence (P00760 whole entry): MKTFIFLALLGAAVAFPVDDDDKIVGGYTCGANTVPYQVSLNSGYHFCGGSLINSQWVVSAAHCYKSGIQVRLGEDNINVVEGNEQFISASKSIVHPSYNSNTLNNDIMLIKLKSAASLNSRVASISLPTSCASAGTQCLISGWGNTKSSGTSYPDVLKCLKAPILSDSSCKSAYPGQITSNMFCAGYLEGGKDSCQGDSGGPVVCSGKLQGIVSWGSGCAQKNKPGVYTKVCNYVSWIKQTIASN

Plasma kallikrein [14] = biological target: Plasma kallikrein (Homo sapiens, UniProt P03952); experiment: Inhibition of human plasma kallikrein for 15 mins using H-D-Pro-Phe-Arg-p-nitroanilide as substrate; type: cell-free

With `CC(C)C[C@@H]1NC(=O)[C@H](C)NC(=O)[C@H](CC2CCN(C(=N)N)CC2)NC(=O)[C@H](Cc2ccccc2)NC(=O)[C@H](CCCNC(=N)N)NC(=O)[C@H](C)NC(=O)[C@@H]2CCCN2C(=O)[C@@H](N)CSSC[C@@H](C(=O)O)NC(=O)[C@H](Cc2ccccc2)NC1=O` (H-CPARF[Ala(1-amidino-4-piperidyl)]ALFC-OH; disulfide 1-10) the Ki [1] was over 1000 µM, the Ki [2] was over 1000 µM and the Ki [3] was over 1000 µM. For the same compound, the Ki (Prothrombin [4]) was over 1000 µM, the Ki (Prothrombin [5]) was over 1000 µM and the Ki [6] was over 1000 µM.

Work on `CC(C)C[C@@H]1NC(=O)[C@H](C)NC(=O)[C@H](CC2CCN(C(=N)N)CC2)NC(=O)[C@H](Cc2ccccc2)NC(=O)[C@H](CCCNC(=N)N)NC(=O)[C@H](C)NC(=O)[C@@H]2CCCN2C(=O)[C@@H](N)CSSC[C@@H](C(=O)O)NC(=O)[C@H](Cc2c[nH]c3ccccc23)NC1=O` (H-CPARF[Ala(1-amidino-4-piperidyl)]ALWC-OH; disulfide 1-10) yielded a Ki [1] of over 1000 µM, a Ki [2] of over 1000 µM and a Ki [3] of over 1000 µM. The Ki (Prothrombin [4]) was over 1000 µM, the Ki (Prothrombin [5]) was over 1000 µM and the Ki [6] was over 1000 µM.

Work on `CC(C)C[C@@H]1NC(=O)[C@H](Cc2ccc(O)cc2)NC(=O)[C@H](CCCNC(=N)N)NC(=O)[C@H](CO)NC(=O)[C@H](Cc2ccc(O)cc2)NC(=O)[C@H](C)NC(=O)[C@@H]2CCCN2C(=O)[C@@H](N)CSSC[C@@H](C(=O)O)NC(=O)[C@H](CC(=O)O)NC1=O` (H-CPAYSRYLDC-OH; disulfide 1-10) yielded an Activity [7] of 2 nM, a Ki [1] of over 1000 µM and a Ki [2] of over 1000 µM. It also gave a Ki [3] of over 1000 µM, a Ki (Prothrombin [4]) of over 1000 µM and an Activity [8] of 530 nM. The Ki (Prothrombin [5]) was over 1000 µM and the Ki [6] was over 1000 µM.

With `CC(C)C[C@@H]1NC(=O)[C@H](Cc2ccc(O)cc2)NC(=O)[C@H](CC2CCN(C(=N)N)CC2)NC(=O)[C@H](CO)NC(=O)[C@H](Cc2ccc(O)cc2)NC(=O)[C@H](C)NC(=O)[C@@H]2CCCN2C(=O)[C@@H](N)CSSC[C@@H](C(=O)O)NC(=O)[C@H](CC(=O)O)NC1=O` (H-CPAYS[Ala(1-amidino-4-piperidyl)]YLDC-OH; disulfide 1-10) the Ki [1] was over 1000 µM, the Ki [2] was over 1000 µM and the Ki [3] was over 1000 µM. It also gave a Ki (Prothrombin [4]) of over 1000 µM, a Ki (Prothrombin [5]) of over 1000 µM and a Ki [6] of over 1000 µM.

With `CC(C)C[C@@H]1NC(=O)[C@H](C)NC(=O)[C@H](CC2CCN(C(=N)N)CC2)NC(=O)[C@H](Cc2ccccc2)NC(=O)[C@H](CCCNC(=N)N)NC(=O)[C@H](CCCCN)NC(=O)[C@@H]2CCCN2C(=O)[C@@H](N)CSSC[C@@H](C(=O)O)NC(=O)[C@H](Cc2ccccc2)NC1=O` (H-CPKRF[Ala(1-amidino-4-piperidyl)]ALFC-OH; disulfide 1-10) the Ki (Coagulation factor XI) was 12.1 µM, the Ki (Plasminogen [9]) was 3.42 µM and the Ki [1] was over 1000 µM. The Ki (Plasminogen [10]) was 12.5 µM, the Ki [2] was over 1000 µM and the Ki [11] was over 1000 µM. The Ki [3] was over 1000 µM, the Ki [12] was over 1000 µM and the Ki (Plasma kallikrein [13]) was 0.043 µM. For the same compound, the Ki (Kallikrein-1) was 0.384 µM, the Ki (Prothrombin [4]) was over 1000 µM and the Ki (Serine protease 1) was 14.1 µM. For the same compound, the Ki (Plasma kallikrein [14]) was 0.022 µM, the Ki (Prothrombin [5]) was over 1000 µM and the Ki [6] was over 1000 µM.
